22 molecules from ChEMBL document CHEMBL5357038, “Highly efficient, catalyst-free, one-pot sequential four-component synthesis of novel spiroindolinone-pyrazole scaffolds as anti-Alzheimer agents: in silico study and biological screening” (RSC Med Chem, 2024) can be followed below.

In test [1] the target is T1, Cholinesterase (Homo sapiens, UniProt P06276). The test can be described thus: Inhibition of BuChE (unknown origin) at 50 uM by Ellman's method relative to control. (DTNB colorimetry detects thiols as they appear.)
T1 sequence (P06276 whole entry): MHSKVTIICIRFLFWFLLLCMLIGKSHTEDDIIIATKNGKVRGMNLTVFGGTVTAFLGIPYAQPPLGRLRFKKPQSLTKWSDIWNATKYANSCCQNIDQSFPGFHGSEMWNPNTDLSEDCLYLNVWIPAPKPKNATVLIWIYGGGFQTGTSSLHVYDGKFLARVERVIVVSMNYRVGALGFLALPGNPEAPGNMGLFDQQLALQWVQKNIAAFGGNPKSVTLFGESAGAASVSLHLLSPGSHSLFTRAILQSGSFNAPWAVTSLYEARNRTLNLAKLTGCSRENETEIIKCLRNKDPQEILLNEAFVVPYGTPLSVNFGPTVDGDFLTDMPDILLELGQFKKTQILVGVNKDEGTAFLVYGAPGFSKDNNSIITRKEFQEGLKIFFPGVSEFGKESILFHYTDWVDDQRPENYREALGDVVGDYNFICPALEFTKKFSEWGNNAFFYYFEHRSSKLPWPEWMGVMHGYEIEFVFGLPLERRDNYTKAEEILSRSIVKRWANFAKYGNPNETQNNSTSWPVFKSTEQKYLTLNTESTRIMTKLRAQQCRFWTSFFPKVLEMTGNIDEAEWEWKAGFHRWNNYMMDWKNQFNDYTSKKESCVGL
For test [2], the target named is T2, Acetylcholinesterase (Homo sapiens, UniProt P22303). The test can be described thus: Inhibition of AChE (unknown origin) at 50 uM by Ellman's method relative to control.
T2 sequence (P22303 whole entry): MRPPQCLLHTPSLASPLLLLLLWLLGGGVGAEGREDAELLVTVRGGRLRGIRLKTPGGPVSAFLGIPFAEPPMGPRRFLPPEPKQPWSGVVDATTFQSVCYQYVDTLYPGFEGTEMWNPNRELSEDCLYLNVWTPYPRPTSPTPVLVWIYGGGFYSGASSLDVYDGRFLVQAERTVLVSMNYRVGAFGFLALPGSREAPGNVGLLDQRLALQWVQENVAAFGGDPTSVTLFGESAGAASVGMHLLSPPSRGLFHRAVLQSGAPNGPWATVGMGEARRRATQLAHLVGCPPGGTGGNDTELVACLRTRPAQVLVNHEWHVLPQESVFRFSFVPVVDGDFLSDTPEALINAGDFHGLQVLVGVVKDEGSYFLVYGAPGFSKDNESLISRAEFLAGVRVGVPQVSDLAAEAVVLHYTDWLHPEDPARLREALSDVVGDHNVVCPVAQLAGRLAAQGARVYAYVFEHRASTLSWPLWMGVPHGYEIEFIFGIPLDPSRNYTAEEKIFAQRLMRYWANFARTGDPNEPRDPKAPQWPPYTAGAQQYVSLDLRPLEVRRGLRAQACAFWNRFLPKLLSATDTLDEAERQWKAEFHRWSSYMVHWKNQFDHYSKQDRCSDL
The target in test [3] is T1, Cholinesterase. The test can be described thus: Inhibition of BuChE (unknown origin) by Ellman's method.
The target of test [4] is T2, Acetylcholinesterase. Nature of the test: Inhibition of AChE (unknown origin) by Ellman's method.
Test [5] concerns the target T2, Acetylcholinesterase. Nature of the test: Inhibition of AChE (unknown origin) assessed as inhibition constant. In a few lines:
(§1)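 AChE kinetics run with acetylthiocholine substrate at 0.1–1 mM, with no inhibitor and with several inhibitor concentrations. Lineweaver–Burk double-reciprocal plots (1/V vs 1/[S]) across the inhibitor concentrations assigned the inhibition type and gave Km. Ki was estimated from a secondary plot of the slopes against inhibitor concentration.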

The nature of test [6]: Selectivity index, ratio of Ki for inhibition of AChE (unknown origin) to Ki for inhibition of BuChE (unknown origin).
In test [7] the target is T2, Acetylcholinesterase. The test can be described thus: Inhibition of AChE (unknown origin) using acetylthiocholine as substrate incubated for 15 mins by DTNB reagent based Ellman's method.
Test [8] concerns the target T1, Cholinesterase. Nature of the test: Inhibition of BuChE (unknown origin) incubated for 15 mins by DTNB reagent based Ellman's method.
For test [9], the target named is T2, Acetylcholinesterase. Nature of the test: Mixed type inhibition of AChE (unknown origin) assessed as change in Vmax by Lineweaver-burk plot analysis. Conditions: dose 2-12 µM. In a few lines:
as §1

In test [10] the target is T2, Acetylcholinesterase. Nature of the test: Mixed type inhibition of AChE (unknown origin) assessed as increase in Km at 2 to 12 uM by Lineweaver-burk plot analysis. To be noted: dose 2-12 µM. In a few lines: as §1
For test [11], the system named is SH-SY5Y. Nature of the test: Cytotoxicity against human SH-SY5Y cells assessed as reduction in cell viability at 5 uM by MTT assay. It is filed as functional, cell-based. The method in brief:
(§2)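 SH-SY5Y cells were grown in DMEM/F12 with 15% FBS, penicillin (100 units per ml) and streptomycin (100 μg ml−1) at 37 °C in humidified 5% CO2/95% air. After treatment, MTT was added at 0.5 mg ml−1 final for a further 2 h. Formazan was dissolved in DMSO and read at 540 nm. Untreated control cells were set as 100% viability.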

Test [12] deals with SH-SY5Y. Nature of the test: Cytotoxicity against human SH-SY5Y cells assessed as reduction in cell viability at 50 uM by MTT assay. In kind it is functional. The method in brief: as §2
On the technique in general: Tetrazolium dyes change colour on reduction, which living cells bring about.

Test [13] addresses T2, Acetylcholinesterase. Nature of the test: Mixed type inhibition of AChE (unknown origin) assessed as inhibition constant by Lineweaver-burk plot analysis. The method in brief:
as §1

A short description of test [14]: Cytotoxicity against human MC65 cells assessed as reduction in cell viability. It is filed as functional.
Test [15] addresses T1, Cholinesterase. Nature of the test: Inhibition of BuChE (unknown origin).
The target of test [16] is T2, Acetylcholinesterase. Nature of the test: Inhibition of AChE (unknown origin).

Activity calls are given as the source filed them. The rule behind the calls is not given here.

What is called inhibition is the relative decrease from the control value, in per cent. For `O=C1Nc2c(C(F)(F)F)cccc2C12NNC(Nc1cccc(Cl)c1)=C2[N+](=O)[O-]` (centres undefined), the inhibition is 18.8% against Cholinesterase [1] and 20.6% against Acetylcholinesterase [2].

The IC50 is the point on the concentration scale where inhibition reaches its midpoint. In the case of `Cc1ccccc1NC1=C([N+](=O)[O-])C2(NN1)C(=O)Nc1ccc(Cl)cc12` (centres undefined), the inhibition on Cholinesterase [1] turned out to be 73.8%; on Acetylcholinesterase [2] it was 21.9%. Moreover, the IC50 against Cholinesterase [3] was found to be 9.13 µM.

As for `Cc1ccccc1NC1=C([N+](=O)[O-])C2(NN1)C(=O)Nc1ccc([N+](=O)[O-])cc12` (centres undefined), the inhibition at Cholinesterase [1] was found to be 38.9%; at Acetylcholinesterase [2], 71.6%. In addition, half-maximal inhibition against Acetylcholinesterase [4] (IC50) was put at 15.5 µM.

For the molecule `O=C1Nc2c(C(F)(F)F)cccc2C12NNC(Nc1cccc3ccccc13)=C2[N+](=O)[O-]` (centres undefined), the inhibition result at Cholinesterase [1] was “inactive”. On Acetylcholinesterase [2], this molecule yielded an inhibition of 39.1%.

As a reminder, the Ki is the dissociation constant of the complex between target and ligand, obtained from inhibition or displacement. In the case of `Cc1cc(Cl)cc2c1N(C)C(=O)/C2=N\NC(=S)Nc1cccc(S(N)(=O)=O)c1`, the Ki on Acetylcholinesterase [5] turned out to be 0.52 µM. Besides, in test [6], the Ratio Ki is 37.7.

On to `O=C1Nc2ccc([N+](=O)[O-])cc2C12NNC(Nc1ccc(Cl)cc1)=C2[N+](=O)[O-]` (centres undefined), for which the figures for the inhibition against Cholinesterase [1] and against Acetylcholinesterase [2] were 21.8% and 65.9%, respectively. The molecule further came in with an IC50 against Acetylcholinesterase [4] of 37.1 µM.

Turning to `COc1ccc(OC)c(NC2=C([N+](=O)[O-])C3(NN2)C(=O)Nc2ccc([N+](=O)[O-])cc23)c1` (centres undefined), the results for the inhibition at Cholinesterase [1] and against Acetylcholinesterase [2] were 25.1% and 55.1%, respectively. On Acetylcholinesterase [4], half-maximal inhibition (IC50) was put at 42.6 µM.

On to `CCOP(=O)(OCC)C(NCc1cccs1)c1cn(-c2ccccc2)nc1-c1ccc(Cl)cc1` (centres undefined), for which the IC50 on Acetylcholinesterase [7] came out at 0.017 µM; at Cholinesterase [8] it was 6.33 µM.

As for `Cc1ccc(NC2=C([N+](=O)[O-])C3(NN2)C(=O)Nc2ccccc23)cc1C` (centres undefined), the inhibition on Cholinesterase [1] amounted to 31.1%; against Acetylcholinesterase [2], 29.4%.

As for `COc1ccc(NC2=C([N+](=O)[O-])C3(NN2)C(=O)Nc2ccc(OC)cc23)cc1` (centres undefined), on Cholinesterase [1], the inhibition entry was “inactive”. The inhibition on Acetylcholinesterase [2] was found to be 29.7%.

As to `NS(=O)(=O)c1cccc(NC(=S)N/N=C2\C(=O)N(Cc3ccccc3)c3ccc([N+](=O)[O-])cc32)c1`, the Ki at Acetylcholinesterase [5] amounted to 0.22 µM.

For the molecule `O=C1Nc2ccccc2C12NNC(Nc1ccc(Cl)cc1)=C2[N+](=O)[O-]` (centres undefined), the figures for the inhibition at Cholinesterase [1] and against Acetylcholinesterase [2] were 14.9% and 13.9%, respectively.

For `O=C1Nc2ccccc2C12NNC(Nc1cccc(Cl)c1)=C2[N+](=O)[O-]` (centres undefined), the inhibition entry on Acetylcholinesterase [9] was “Dose-Dependent Effect”; against Cholinesterase [1], 13.9%; against Acetylcholinesterase [2], 75.5%. Besides, at Acetylcholinesterase [10], the inhibition entry was “Active”. Moreover, the outcome in the test on SH-SY5Y [11] was inactive. For the same molecule, the Activity with SH-SY5Y [12] is listed as 64.81%. The IC50 against Acetylcholinesterase [4] is 6.02 µM. Moreover, the Ki at Acetylcholinesterase [13] was found to be 5.59 µM.

With `O=C1Nc2ccccc2C12NNC(Nc1ccc(O)cc1)=C2[N+](=O)[O-]` (centres undefined), the inhibition stood at 12.9% on Cholinesterase [1] and 41% against Acetylcholinesterase [2].

In the case of `Cc1ccc(NC2=C([N+](=O)[O-])C3(NN2)C(=O)Nc2ccccc23)cc1` (centres undefined), the inhibition on Cholinesterase [1] stood at 56.5%; on Acetylcholinesterase [2], 30.5%. On Cholinesterase [3], this molecule gave an IC50 of 25.1 µM.

As for `Cc1ccccc1NC1=C([N+](=O)[O-])C2(NN1)C(=O)Nc1ccc(Br)cc12` (centres undefined), the inhibition amounted to 34% against Cholinesterase [1] and 51.8% on Acetylcholinesterase [2]. In addition, the IC50 against Acetylcholinesterase [4] came to 41.7 µM.

For the molecule `O=C(Nc1cccc(-c2cc(-c3ccc(Cl)cc3)n[nH]2)c1)c1ccccc1`, the Activity in test [14] is 90%. Moreover, the figures for the IC50 on Cholinesterase [15] and on Acetylcholinesterase [16] were 1.17 µM and 1.94 µM, respectively.

As to `Cc1cc(-c2cc3cc([N+](=O)[O-])ccc3oc2=O)n[nH]1`, the IC50 against Acetylcholinesterase [16] was 16.3 µM. In other words, the double-digit micromolar range.

Take `Cc1ccccc1NC1=C([N+](=O)[O-])C2(NN1)C(=O)Nc1c(C(F)(F)F)cccc12` (centres undefined): the inhibition at Cholinesterase [1] is 37.5%; on Acetylcholinesterase [2], 63.1%. Moreover, half-maximal inhibition against Acetylcholinesterase [4] (IC50) was put at 17 µM.

For the molecule `Cc1ccccc1NC1=C([N+](=O)[O-])C2(NN1)C(=O)Nc1ccccc12` (centres undefined), the inhibition was 60.1% at Cholinesterase [1] and 35.4% at Acetylcholinesterase [2]. This molecule also returned an IC50 at Cholinesterase [3] of 20 µM.

As to `COc1ccc2c(c1)C1(NNC(Nc3ccc(C)c(C)c3)=C1[N+](=O)[O-])C(=O)N2` (centres undefined), at Cholinesterase [1], the inhibition came out at 52.3%. Moreover, the inhibition result on Acetylcholinesterase [2] is “inactive”. At Cholinesterase [3], this molecule gave a half-inhibitory concentration (IC50) of 47.3 µM.

Regarding `COc1ccc(NC2=C([N+](=O)[O-])C3(NN2)C(=O)Nc2ccccc23)cc1` (centres undefined), the inhibition turned out to be 53.4% against Cholinesterase [1] and 47.8% at Acetylcholinesterase [2]. On Cholinesterase [3], this molecule returned an IC50 of 34.7 µM.
